# From PubChem BioAssay
# In the library only some 5.9% were active in any assay of this set; here they are far more common.
# IDH1 mut inh = inhibitors of human IDH1 R132H; AID 624101; IDH1 R132H reductase, diaphorase/resazurin fluorescence, 60 min; O75874; actives 0.18% (n = 70,000); inhibition, % at 10 µM; in the data active means inhibition above about 34%; inconclusive means no clear call, values can overlap the other calls; inactive means below about 11%;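 further: 0% = DMSO and 100% = no enzyme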
# GASC1 inh = KDM4C (human) demethylase inhibition. Q9H3R0. GST-KDM4C 2-372, H3K9me3 peptide, LANCE TR-FRET. inhibition, % at 12.5 µM. actives 0.15% (n = 96,000). AID 720574;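 active means mean replicate inhibition above about 25%, with at least 55% of replicates also reaching it, limit read from the data, passing the limit was not always enough; inconclusive means only one of those two conditions met; inactive means neither condition met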
# Target sequence (Q9H3R0 2-372 limits assumed): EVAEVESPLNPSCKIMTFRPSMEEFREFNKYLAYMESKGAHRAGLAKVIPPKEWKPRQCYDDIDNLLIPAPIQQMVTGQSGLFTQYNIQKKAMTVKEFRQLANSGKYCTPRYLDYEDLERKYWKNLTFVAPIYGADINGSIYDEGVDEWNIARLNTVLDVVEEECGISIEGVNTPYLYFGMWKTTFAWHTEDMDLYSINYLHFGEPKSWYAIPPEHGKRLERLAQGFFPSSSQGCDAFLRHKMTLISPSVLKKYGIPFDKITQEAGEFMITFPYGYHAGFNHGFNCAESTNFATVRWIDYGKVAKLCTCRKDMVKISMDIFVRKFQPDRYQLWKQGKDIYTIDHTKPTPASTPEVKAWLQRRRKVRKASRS
#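 Assay system: GST-GASC-1 enzyme fragment 2-372 | Amount: 10 nM enzyme | Medium: HEPES buffer, pH 7.5, plus ascorbate | Reagent: H3K9me3 peptide substrate, Fe(II), 2-oxoglutarate | Doses: Single-point compound screen | Incubation: 30 min demethylation and 1 h detection at room temperature | Measured by: LANCE TR-FRET, excitation 340 nm, emissions 618 and 671 nm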
# T cruzi growth-1 = inhibitors of T. cruzi proliferation; T. cruzi beta-gal in NIH3T3, GalScreen luminescence, 90 h; inhibition, % at 8.34 µM; actives 5.9% (n = 77,000); AID 624255;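 active means mean inhibition above about 93%, with at least 55% of replicates each passing it, limit read from the data, passing the limit was not always enough; inconclusive means only one of those two conditions holds; inactive means neither condition holds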
# Pf Dd2 growth = inhibitors of Plasmodium falciparum Dd2 growth; P. falciparum Dd2 growth, SYBR Green, 72 h; hits give low values; activity change, % at 10 µM; actives 2.3% (n = 94,000); AID 1159554; in the data active means activity change below about -80%; inconclusive means no clear call, values can overlap the other calls
# T cruzi growth-2 = Trypanosoma cruzi proliferation inhibition. shares compounds with T cruzi growth-1. actives 72% (n = 5,600). T. cruzi beta-gal in NIH3T3, GalScreen luminescence, 90 h. inhibition, % at 8.35 µM;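 active means mean replicate inhibition above about 95% and at least 55% of replicates individually reaching it, limit read from the data; inconclusive means only one of the two criteria is met; inactive means neither criterion is met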
# T cruzi growth-3 = Trypanosoma cruzi proliferation inhibition | shares compounds with T cruzi growth-1 | T. cruzi beta-gal in NIH3T3, GalScreen luminescence, 90 h | inhibition, % at 2.09 µM | actives 21% (n = 5,600);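 active means mean inhibition above about 95%, with at least 55% of replicates also reaching it, limit read from the data; inconclusive means meets just one of the two conditions; inactive means meets neither condition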;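 further: plate controls were neutral control median for no effect and positive control median for full effect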
# 3T3 cytotox = NIH/3T3 (mouse) viability loss. shares compounds with T cruzi growth-1. NIH/3T3 viability, CellTiter-Glo ATP luminescence, 90 h. cytotoxicity (signal decrease), % at 8.35 µM. actives 14% (n = 5,600). AID 651742;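 active means mean signal decrease across replicates above about 35% based on untreated-well scatter, with enough replicates individually passing, limit read from the data; inconclusive means no rule stated though some were filed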;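 further: 0% = median of neutral control wells and 100% = median of positive control wells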
# 3T3 cytotox 2 = NIH/3T3 (mouse) viability loss | inhibition, % at 24.9 µM | shares compounds with T cruzi growth-1 | actives 56% (n = 5,600) | NIH/3T3 viability, CellTiter-Glo ATP luminescence, 90 h;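 active means mean loss of cell viability signal at or above a set limit, and enough replicates individually reaching it; inconclusive means meets only the mean limit or only the replicate share; inactive means meets neither condition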;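 further: 0% = median of neutral control wells and 100% = median of positive control wells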
# Numbers without * were called inactive; ? = inconclusive; nt = not tested or not shown.
SMILES,IDH1 mut inh,GASC1 inh,T cruzi growth-1,Pf Dd2 growth,T cruzi growth-2,T cruzi growth-3,3T3 cytotox,3T3 cytotox 2
C[C@H](CO)N1C[C@H](C)[C@H](CN(C)Cc2ccc(-c3ccccc3)cc2)Oc2ccc(NS(=O)(=O)c3ccc(Cl)cc3)cc2C1=O,2,-2,112*,-12,104*,41,30,103*
N#Cc1cccc(-c2ccc([C@H]3[C@@H](CO)N4CCCCN(Cc5ccccc5F)C[C@@H]34)cc2)c1,nt,-2,99*,22,104*,77,14,97*
C[C@H]1CN([C@@H](C)CO)C(=O)c2cc(NC(=O)Cn3cnnn3)ccc2O[C@@H]1CN(C)C(=O)Nc1ccc(C(F)(F)F)cc1,0,0,-35,6,nt,nt,nt,nt
C[C@H](CO)N1C[C@H](C)[C@@H](CN(C)Cc2ccccc2)Oc2cc(C3=CCCCC3)ccc2S1(=O)=O,0,0,116*,-57,100*,101*,45*,105*
C[C@H]1CN([C@@H](C)CO)C(=O)c2cccc(NC(=O)c3ccncc3)c2O[C@@H]1CN(C)Cc1ccc(C(=O)Nc2ccccc2N)cc1,0,0,98*,-70,108*,101*,6,47*
O=C(Cc1ccccc1)N1CC[C@H]2[C@H](CO)Nc3ccc(-c4ccccc4)cc3[C@H]21,nt,0,?,12,105*,69,-9,-20
C[C@@H]1CCCCO[C@H](CN(C)S(=O)(=O)c2ccc(Cl)cc2)[C@H](C)CN([C@H](C)CO)C(=O)c2cc(NS(=O)(=O)c3cccs3)ccc2O1,nt,-2,112*,nt,106*,96*,4,-29
CCCNC(=O)N1[C@H](C#N)[C@H](c2ccc(C3=CCCCC3)cc2)[C@@H]1CO,nt,nt,99*,?,101*,116*,22,33*
C[C@H](CO)N1C[C@H](C)[C@@H](CN(C)CC2CCCCC2)Oc2c(NC(=O)c3ccc(-c4nccs4)cc3)cccc2C1=O,nt,4,60,-52,nt,nt,nt,nt
CN(C)CC#Cc1ccc([C@H]2[C@@H](CO)N3CCCCN(C(=O)C4CC4)C[C@@H]23)cc1,nt,nt,49,14,nt,nt,nt,nt
N#C[C@@H]1[C@@H](c2ccc(-c3cncnc3)cc2)[C@H](CO)N1C(=O)C1CCCC1,nt,-4,63,38,nt,nt,nt,nt
COc1ccccc1S(=O)(=O)N1CC[C@@H]2[C@@H](CO)N(C)c3ccc(-c4ccc(C#N)cc4)cc3[C@@H]21,nt,-9,23,-19,nt,nt,nt,nt
Cc1cccc(-c2ccc([C@@H]3[C@H]4CN(S(=O)(=O)c5cccc(C)c5)CCCCN4[C@H]3CO)cc2)c1,nt,0,110*,-20,104*,115*,27,56*
COc1ccc(S(=O)(=O)Nc2ccc3c(c2)CC(=O)N([C@H](C)CO)C[C@@H](C)[C@H](CN(C)Cc2ccc(C(F)(F)F)cc2)O3)cc1,2,0,?,8,102*,45,5,59*
O=S(=O)(c1ccc(F)cc1)N1CC[C@@H]2[C@@H](CO)Nc3ccc(C#Cc4cccc(F)c4)cc3[C@@H]21,nt,-3,nt,-10,nt,nt,nt,nt
